Assay outcomes deposited in PubChem by several laboratories.
KCNQ1 inh – inhibitors of human KCNQ1 potassium channel; CHO-K1 KCNQ1, FluxOR thallium flux fluorescence; stronger effect = higher value; B-score at 10 µM; 310,000 tested, 1.3% active; AID 2642;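 active means compounds whose thallium flux B-score, printed positive for inhibition, exceeds three library SD while starting fluorescence stays within three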;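 further: channel opened by potassium depolarization with thallium stimulus after 20 min compound exposure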
Target sequence (P51787 whole entry, looked up): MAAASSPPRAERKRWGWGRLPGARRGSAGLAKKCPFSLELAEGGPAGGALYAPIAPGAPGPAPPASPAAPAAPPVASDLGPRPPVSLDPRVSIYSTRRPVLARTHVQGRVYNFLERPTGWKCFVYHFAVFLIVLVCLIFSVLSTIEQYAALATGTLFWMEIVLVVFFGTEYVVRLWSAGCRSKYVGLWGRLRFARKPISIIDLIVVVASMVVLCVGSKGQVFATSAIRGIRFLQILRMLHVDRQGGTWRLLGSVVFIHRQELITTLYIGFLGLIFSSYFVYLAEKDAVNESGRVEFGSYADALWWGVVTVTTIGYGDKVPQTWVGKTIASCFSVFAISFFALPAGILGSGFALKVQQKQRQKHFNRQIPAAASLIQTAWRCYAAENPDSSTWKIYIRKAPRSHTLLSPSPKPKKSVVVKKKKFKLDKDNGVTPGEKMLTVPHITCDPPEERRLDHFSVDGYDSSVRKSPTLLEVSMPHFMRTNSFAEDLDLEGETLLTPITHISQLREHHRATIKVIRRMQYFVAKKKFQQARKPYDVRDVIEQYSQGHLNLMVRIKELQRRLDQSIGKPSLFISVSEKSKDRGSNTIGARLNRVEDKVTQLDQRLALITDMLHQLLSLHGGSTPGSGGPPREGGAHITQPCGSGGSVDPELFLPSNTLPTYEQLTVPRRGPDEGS
KCC2 mod – KCC2 (human) Cl- transport modulation; Q9H2X9; KCC2 cells, thallium flux FluoZin-2 fluorescence; B-score of Tl+ flux slope (higher = more flux/activation; lower = inhibition) at 10 µM; 190,000 tested, 2.2% active; AID 1456;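 active means thallium flux slope and its plate-corrected score both differing from the plate sample mean at a set confidence after two filtering rounds, in either direction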;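 further: slope of fluorescence scaled to starting intensity during 10 to 20 s after thallium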
hERG rescue – hERG (human) protection from proarrhythmic block | Q12809 | CHO-hERG, FluxOR thallium flux, dofetilide IC70 present | activation (rescue from dofetilide block), less the hit threshold, % at 10 µM | 310,000 tested, 0.51% active;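 active means activation above the mean of controls blocked by dofetilide plus 5 SD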;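 further: thallium influx through hERG after potassium depolarization seen as dye fluorescence rise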
SUMO Mot1 rescue – SUMOylation pathway inhibition by Mot1-301 growth rescue; AID 2716; growth rescue, % at 18.8 µM; S. cerevisiae Mot1-301 growth rescue, ATP luminescence, 38.5C; percent above DMSO median, 100 means doubled; 320,000 tested, 1% active;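 active means every valid replicate shows activation above 250% relative to neutral control wells; inactive means the rest, any valid replicate at or below 250%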;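 further: OY570 slx delta 5 strain wells were the positive control but not used for scaling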
KCNQ1 pot – human KCNQ1 channel potentiation or activation; 310,000 tested, 0.35% active; AID 2648; CHO-K1 KCNQ1, thallium flux FluxOR fluorescence; stronger effect = higher value; P51787; B-score at 10 µM;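 active means fluorescence ratio B-score, a plate-corrected score, at least three library SD, with initial intensity B-score within 5 SD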
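Medium – assay buffer, equal DMSO in all wells · Material – CHO-K1 cell line with stable KCNQ1 potassium channel expression · Signal – kinetic FluxOR thallium fluorescence, 10-s 1-Hz baseline, 110-s post-stimulus read · Compound – single concentration per compound, DMSO matched to controls · Schedule – 37 °C overnight plating, 90-min dark dye load, 20-min compound pretreatment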
AI-2 QS mod – Vibrio harveyi AI-2 quorum sensing modulation; AID 2094; activity change, % at 7.5 µM; 300,000 tested, 0.4% active; Vibrio harveyi JMH597 AI-2 luminescence/OD600 ratio, 9 h; stronger effect = lower value; strain lacks LuxN and CqsS sensors; 0 = neutral-control median; in the data active means activity change below about -75%, passing the limit was not always enough;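 further: luminescence divided by OD600 gain over 9 h not by final OD600 alone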
Yeast Mot1 SUMO – yeast SUMO pathway inhibition in dose response | shares compounds with SUMO Mot1 rescue | S. cerevisiae Mot1-301 galactose growth, ATP luminescence, 24 h; -100 = growth of slx-deleted rescue strain | growth activity, percent, % at 42 µM | 2,300 tested, under 10 active;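 active means Signal drops as the depositor expects, and the fitted half-maximal dose is no more than ten times the top valid tested dose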;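 further: more negative values mean stronger growth rescue toward the control strain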
* hit, by the source's call; i = inactive; ? = inconclusive; . = not tested or not shown; + = active, no number. In the library only some 4.2% were active in any assay of this set; here they are far more common.

SMILES | KCNQ1 inh | KCC2 mod | hERG rescue | SUMO Mot1 rescue | KCNQ1 pot | AI-2 QS mod | Yeast Mot1 SUMO
Cc1ccc(NS(=O)(=O)c2csc(C(N)=O)c2)cc1C | i | . | -6 | 369* | i | 13 | -1
COc1ccc(CN2CCC(CO)(Cc3cccc(C(F)(F)F)c3)CC2)cc1Cn1cccn1 | i | 0.032 | -18 | 26 | i | 11 | .
Cc1ccc(S(=O)(=O)Nc2ncccn2)cc1 | i | . | -3 | -16 | i | 17 | .
CCc1c(C)sc(NC(=O)Cc2ccccc2C)c1C(=O)N1CCOCC1 | i | . | -7 | 10 | i | 4 | .
Cc1ccc(OC(C)C(=O)OCC(=O)Nc2sccc2C(N)=O)cc1 (stereo not given) | . | . | . | -1 | . | . | .
CS(=O)(=O)N1CCC(Oc2ccccc2C(=O)NCCCc2cccnc2)CC1 | i | -0.053 | -23 | -5 | i | 2 | .
O=C(c1cn(-c2ccccc2)nc1-c1cccs1)N1CCOCC1 | i | -0.85 | -4 | + | i | 15 | 0
COc1ccc(N(C(=O)c2ccncc2)S(=O)(=O)c2ccc(F)cc2)cc1 | i | . | -9 | 451* | i | 29 | 0
COc1ccc(-c2noc3c2-c2nc(-c4cccc(C)c4)sc2CC3)cc1 | i | . | -14 | -30 | i | 0 | .
CN(C)/C=C/C(=O)c1ccncc1 | i | 2.4 | -7 | 877* | i | -1 | 0
COc1ccc(-c2cc(C(=O)Nc3cc(C)ccc3O)no2)cc1 | i | . | -8 | 369* | i | 45 | 1
Oc1c(C(Nc2nccs2)c2ccc(C(F)(F)F)cc2)ccc2cccnc12 (stereo not given) | i | 2.4 | -15 | . | i | ? | .
Cc1c(C2(O)CCCCC2)[nH]c2ccc(C#N)cc12 | . | . | . | 370* | . | . | 0
CCCNC(=O)Cn1nc(C)n2c(cc3cc(F)ccc32)c1=O | i | . | -11 | + | i | 57 | 0
CCOC(=O)c1cccc(NC(=O)C2CCCN(S(=O)(=O)c3c(C)n[nH]c3C)C2)c1 (stereo not given) | i | . | -2 | 458* | i | 8 | 1
O=c1/c(=C/c2ccco2)sc2nc(-c3ccccc3Br)nn12 | . | 0.5 | . | 381* | . | . | 1
O=C1CN(C(=O)c2ccccc2F)C(c2ccccc2)c2cc(Cl)ccc2N1 (stereo not given) | i | . | -7 | 603* | i | 13 | 0
CCn1nc(C(=O)OCc2cccc(S(=O)(=O)N(C)C)c2)c2ccccc2c1=O | i | -1.1 | -9 | 850* | i | 20 | -1
CN(C)CCNC(=O)c1scc2c1CCCC2 | i | 0.54 | -11 | 824* | i | 21 | 0
CCC(NC(=O)c1ccccc1NC(=O)c1ccco1)C(=O)NC1CCCCC1 (stereo not given) | i | 1.3 | -2 | 381* | i | 4 | 0
O=C(Nc1nc(-c2ccc(Cl)s2)cs1)c1cccs1 | i | -0.34 | -14 | 37 | i | -2 | .
CN=c1scc(-c2ccc([N+](=O)[O-])cc2)n1/N=C/c1ccco1 | i | 0.19 | -3 | -4 | i | -4 | .
Cc1ccc(C(C)(C)C)c(SCC(=O)Nc2nnc(C)s2)c1 | i | . | -7 | 0 | i | 6 | .
CC(C)c1ccc(S(=O)(=O)/N=C2/C=CC(=O)c3ccccc32)cc1 | . | 1.1 | . | . | . | . | .
Cc1ccc(N2CCN(/N=C/c3sccc3C)CC2)cc1 | i | -1.7 | -6 | 2 | i | 8 | .
SMILES | KCNQ1 inh | KCC2 mod | hERG rescue | SUMO Mot1 rescue | KCNQ1 pot | AI-2 QS mod | Yeast Mot1 SUMO
O=C(Cn1cnc2c(nnn2Cc2ccc(Cl)cc2)c1=O)c1ccccc1 | i | -2.6 | -9 | 8 | i | 16 | .
Cc1nc(SCc2cccnc2)[nH]c(=O)c1C | i | . | -7 | -16 | i | 30 | .
c1ccc(-c2nc(N3CCCCCC3)c3ccccc3n2)nc1 | i | -3.6 | -14 | -14 | i | 38 | .
CCCCn1c(SC(C)C(=O)NCC2CCCO2)nc2cc(C(=O)OC)ccc2c1=O (stereo not given) | i | . | -12 | -7 | i | 17 | .
CN(CC(=O)Nc1cccc(F)c1)C(=O)CN1C(=O)C2CCCCC2C1=O (stereo not given) | . | . | . | 5 | . | . | .
Cc1cccc(CSc2nnc(-c3ccco3)n2C)c1 | i | -0.84 | -7 | 294 | i | -21 | .
Cc1nc2ccccc2c2ncccc12 | i | . | 1 | 613* | i | 16 | -1
COc1ccc(-c2csc(NC(=O)C3CSC4(C)CCC(=O)N34)n2)cc1 (stereo not given) | . | . | . | 391* | . | . | 1
OC[C@@H](O)[C@@H](O[C@H]1O[C@H](CO)[C@@H](O)[C@H](O)[C@H]1O)[C@H](O)[C@@H](O)CO | i | 0.022 | -9 | 135 | i | 12 | .
CCCCc1ccc(NC(=S)NCc2cccs2)cc1 | i | -2.3 | -15 | 573* | i | -17 | -1
Cc1ccc(C)n1-c1ccc(N(C)C)cc1 | i | -0.79 | -8 | + | i | 29 | 0
COc1cc(OC)cc(C(=O)Nc2ccc(N3CCN(C(=O)c4cccs4)CC3)cc2)c1 | i | . | -9 | 10 | i | 22 | .
Nc1cc(=O)[nH]c(=O)n1CCc1ccccc1 | i | . | -5 | 542* | i | 23 | 0
NC(=O)NC(CC(=O)NNC(=O)c1cccs1)c1ccc(Cl)cc1 (stereo not given) | . | . | . | 10 | . | . | .
CCCSC1=N/C(=C/c2ccsc2)C(=O)N1c1ccccc1 | i | -0.00078 | -2 | -15 | i | 12 | .
CCOc1cc(C2CC(=O)c3c(ccc4ccccc34)N2)ccc1O (stereo not given) | i | -0.079 | -1 | -12 | i | 15 | .
N#CC1(NC(=O)COc2cccnc2[N+](=O)[O-])CCCCC1 | . | . | . | 22 | . | . | .
CCN(CC)S(=O)(=O)c1ccc(S(=O)(=O)N2CCC(C(=O)NC3CCN(Cc4ccccc4)CC3)CC2)cc1 | i | . | -2 | 634* | i | 15 | 0
CN=C1SC(CC(=O)Nc2sc3c(c2C#N)CCCC3)C(=O)N1C (stereo not given) | i | -0.33 | -7 | 364* | i | 30 | 0
O=[N+]([O-])c1ccc(/C=C/C2=NN(c3ccccc3)C(c3ccco3)C2)cc1 (stereo not given) | . | 0.54 | . | -5 | . | . | .
CC(=O)Nc1ccc(Cl)cc1C(=O)O | i | 0.45 | -7 | -3 | i | 30 | .
